# According to ChEMBL document CHEMBL1136815, “Synthesis and in vitro evaluation of novel small molecule inhibitors of bacterial arylamine N-acetyltransferases (NATs)” (Bioorg Med Chem Lett, 2003):
# Assay: In vitro inhibition of recombinant Mycobacterium smegmatis N-Acetyltransferase (MSNAT) -catalyzed acetylation of isoniazid (INH).
# Parameters: species or system Mycolicibacterium smegmatis
# In short: (§1)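 Pure recombinant M. smegmatis NAT acetylating isoniazid with acetyl CoA as donor. Acetyl CoA hydrolysis rate followed with 5,5'-dithio-bis(2-nitrobenzoic acid), reading the thio-2-nitrobenzoic acid product spectrophotometrically at 412 nm. Half-maximal inhibitory concentration (IC50) taken from this rate.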
row,IC50 [µM],Compound
1,78,O=C1NC(=O)/C(=C2\CN(Cc3ccc4ccccc4c3)S(=O)(=O)c3ccccc32)S1

# Assay: Inhibition constant of Mycobacterium smegmatis N-Acetyltransferase (MSNAT) -catalyzed acetylation with respect to isoniazid.
# Parameters: species or system Mycolicibacterium smegmatis
row,Ki [µM],Compound
1,70,O=C1NC(=O)/C(=C2\CN(Cc3ccc4ccccc4c3)S(=O)(=O)c3ccccc32)S1

# Assay: In vitro inhibition of recombinant Mycobacterium smegmatis Arylamine N-Acetyltransferase (MSNAT) -catalyzed acetylation of isoniazid (INH); call rule not given here
# Parameters: species or system Mycolicibacterium smegmatis
# In short: as §1
Compound,IC50 [µM],Ki [µM]
CCCCCCCCCCN1C/C(=C2/SC(=O)NC2=O)c2ccccc2S1(=O)=O,22,14.7
O=C1NC(=O)/C(=C2\CN(Cc3ccc(Br)cc3)S(=O)(=O)c3ccccc32)S1,65,
CCC(CC)CN1C/C(=C2/SC(=O)NC2=O)c2ccccc2S1(=O)=O,92,
CN1C/C(=C2/SC(=O)NC2=O)c2ccccc2S1(=O)=O,> 100,
O=C1NC(=O)/C(=C2\CN(Cc3ccc(-c4ccccc4)cc3)S(=O)(=O)c3ccccc32)S1,20,14.4
O=C1NC(=O)/C(=C2\CN(Cc3ccccc3)S(=O)(=O)c3ccccc32)S1,> 100,
C=C(C)CCN1C/C(=C2/SC(=O)NC2=O)c2ccccc2S1(=O)=O,> 100,
O=C1NC(=O)/C(=C2\CN(Cc3ccccn3)S(=O)(=O)c3ccccc32)S1,> 100,

# Second part, the compound after the results:
IC50 [µM],Ki [µM],Compound
29,14,O=C1NC(=O)/C(=C2\CN(Cc3ccc(/C=C/c4ccccc4)cc3)S(=O)(=O)c3ccccc32)S1
33,26.7,O=C1NC(=O)/C(=C2\CN(Cc3ccc(Cl)s3)S(=O)(=O)c3ccccc32)S1
61,43,CCCCCCCCN1C/C(=C2/SC(=O)NC2=O)c2ccccc2S1(=O)=O
> 100,,O=C1NC(=O)/C(=C2\CN(CC3CC3)S(=O)(=O)c3ccccc32)S1
205,,O=C1NC(=O)/C(=C2\CN(CC3CCCCC3)S(=O)(=O)c3ccccc32)S1
82,,O=C1NC(=O)/C(=C2\CN(CCC3CCCCC3)S(=O)(=O)c3ccccc32)S1
> 100,,O=C1NC(=O)/C(=C2\CN(CCOc3ccccc3)S(=O)(=O)c3ccccc32)S1
> 100,,O=C1NC(=O)/C(=C2\CNS(=O)(=O)c3ccccc32)S1

# Assay: In vitro inhibition of recombinant Mycobacterium smegmatis Arylamine N-Acetyltransferase (MSNAT) -catalyzed acetylation of isoniazid (INH); not active
# Parameters: species or system Mycolicibacterium smegmatis
# In short: as §1
row,IC50,Compound
1,Not Active,O=C1CN(Cc2ccc3ccccc3c2)S(=O)(=O)c2ccccc21
2,Not Active,O=C1CSC(=O)N1 [THIAZOLIDINEDIONE]
